Our source for the IC50 values is ChEMBL document CHEMBL2331160, “Trimeric hemibastadin congener from the marine sponge Ianthella basta” (J Nat Prod, 2013).

For one assay, the system named is L5178Y. In words: Cytotoxicity against mouse L5178Y cells assessed as inhibition of cell proliferation by MTT assay. It is filed as functional, cell-based.
A further assay deals with Aurora kinase B (Homo sapiens, UniProt Q96GD4). In words: Inhibition of aurora-B (unknown origin). In outline: (§1)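 Biochemical (cell-free) assay within a panel of 24 protein kinases. Results reported as IC50 values. Procedure as described in earlier work.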
Chain of Aurora kinase B (Q96GD4 whole entry): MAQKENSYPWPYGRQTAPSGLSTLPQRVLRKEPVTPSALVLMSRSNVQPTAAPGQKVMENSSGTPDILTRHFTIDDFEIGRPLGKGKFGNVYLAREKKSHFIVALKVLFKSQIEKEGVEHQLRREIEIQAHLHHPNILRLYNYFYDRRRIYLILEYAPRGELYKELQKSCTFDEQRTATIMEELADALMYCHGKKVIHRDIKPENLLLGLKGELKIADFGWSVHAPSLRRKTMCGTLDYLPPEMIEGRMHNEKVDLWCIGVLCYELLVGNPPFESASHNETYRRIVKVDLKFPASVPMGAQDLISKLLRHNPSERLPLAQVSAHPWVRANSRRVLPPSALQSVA
The target of assay [1] is Receptor tyrosine-protein kinase erbB-2 (Homo sapiens, UniProt P04626). In words: Inhibition of ERBB2 (unknown origin). In outline: as §1
Chain of Receptor tyrosine-protein kinase erbB-2 (P04626 whole entry): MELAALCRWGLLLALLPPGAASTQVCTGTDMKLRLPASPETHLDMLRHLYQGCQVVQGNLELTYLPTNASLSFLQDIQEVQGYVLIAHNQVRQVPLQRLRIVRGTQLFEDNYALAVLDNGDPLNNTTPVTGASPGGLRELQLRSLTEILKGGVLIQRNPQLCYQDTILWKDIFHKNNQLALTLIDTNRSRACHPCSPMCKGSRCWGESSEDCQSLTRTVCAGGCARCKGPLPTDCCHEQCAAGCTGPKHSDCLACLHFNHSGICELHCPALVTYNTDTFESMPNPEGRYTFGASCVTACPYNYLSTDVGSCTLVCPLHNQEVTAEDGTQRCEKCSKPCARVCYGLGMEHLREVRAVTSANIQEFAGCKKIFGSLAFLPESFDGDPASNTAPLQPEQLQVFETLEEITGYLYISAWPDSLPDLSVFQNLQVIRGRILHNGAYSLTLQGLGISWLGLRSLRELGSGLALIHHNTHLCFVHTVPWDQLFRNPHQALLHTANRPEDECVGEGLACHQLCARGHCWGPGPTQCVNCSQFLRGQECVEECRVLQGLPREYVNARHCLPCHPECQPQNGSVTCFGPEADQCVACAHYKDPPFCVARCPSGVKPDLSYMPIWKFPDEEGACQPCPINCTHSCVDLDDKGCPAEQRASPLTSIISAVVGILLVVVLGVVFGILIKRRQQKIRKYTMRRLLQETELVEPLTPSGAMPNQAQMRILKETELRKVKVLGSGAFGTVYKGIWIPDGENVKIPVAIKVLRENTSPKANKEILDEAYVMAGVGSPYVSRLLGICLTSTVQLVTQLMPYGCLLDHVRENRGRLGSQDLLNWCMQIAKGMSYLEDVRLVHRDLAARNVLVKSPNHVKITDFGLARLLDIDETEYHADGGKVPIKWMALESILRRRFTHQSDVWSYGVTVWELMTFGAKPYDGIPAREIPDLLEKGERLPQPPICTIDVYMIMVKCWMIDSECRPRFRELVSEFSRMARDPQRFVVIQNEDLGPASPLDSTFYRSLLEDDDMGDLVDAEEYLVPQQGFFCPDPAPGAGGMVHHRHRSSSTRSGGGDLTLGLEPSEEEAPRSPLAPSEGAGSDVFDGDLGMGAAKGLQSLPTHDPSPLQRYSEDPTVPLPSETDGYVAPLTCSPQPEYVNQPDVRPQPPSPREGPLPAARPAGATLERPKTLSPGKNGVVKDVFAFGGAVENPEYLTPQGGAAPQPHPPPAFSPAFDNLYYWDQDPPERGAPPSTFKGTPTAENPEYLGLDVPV
Assay [2] concerns the target Epidermal growth factor receptor (Homo sapiens, UniProt P00533). Briefly: Inhibition of EGFR (unknown origin). A digest of the protocol: as §1
The next assay deals with T1, Aurora kinase A (Homo sapiens, UniProt O14965).
T1 sequence (O14965 whole entry): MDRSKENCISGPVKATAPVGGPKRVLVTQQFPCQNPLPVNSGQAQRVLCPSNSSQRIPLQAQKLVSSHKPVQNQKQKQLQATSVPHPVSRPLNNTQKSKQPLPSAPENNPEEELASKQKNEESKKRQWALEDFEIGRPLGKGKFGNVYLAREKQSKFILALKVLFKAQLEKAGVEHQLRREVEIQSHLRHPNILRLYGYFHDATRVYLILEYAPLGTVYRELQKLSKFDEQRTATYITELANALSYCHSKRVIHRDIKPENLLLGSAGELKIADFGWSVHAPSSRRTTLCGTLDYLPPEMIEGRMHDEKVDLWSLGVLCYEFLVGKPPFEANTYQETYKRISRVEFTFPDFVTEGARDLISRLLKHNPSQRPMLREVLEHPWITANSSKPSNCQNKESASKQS
Briefly: Inhibition of aurora-A (unknown origin). A digest of the protocol: as §1

The target of assay [3] is Cyclin-dependent kinase 4/cyclin D1 (Homo sapiens, UniProt P11802). Briefly: Inhibition of CDK4/cyclin-D1 (unknown origin). It is filed as protein-complex assay. A digest of the protocol:
as §1

The target in assay [4] is Mitogen-activated protein kinase kinase kinase 8 (Homo sapiens, UniProt P41279). In words: Inhibition of COT (unknown origin). In outline: (§2)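 Biochemical (cell-free) assay using a panel of 24 protein kinases. The read-out was the IC50.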
Chain of Mitogen-activated protein kinase kinase kinase 8 (P41279 whole entry): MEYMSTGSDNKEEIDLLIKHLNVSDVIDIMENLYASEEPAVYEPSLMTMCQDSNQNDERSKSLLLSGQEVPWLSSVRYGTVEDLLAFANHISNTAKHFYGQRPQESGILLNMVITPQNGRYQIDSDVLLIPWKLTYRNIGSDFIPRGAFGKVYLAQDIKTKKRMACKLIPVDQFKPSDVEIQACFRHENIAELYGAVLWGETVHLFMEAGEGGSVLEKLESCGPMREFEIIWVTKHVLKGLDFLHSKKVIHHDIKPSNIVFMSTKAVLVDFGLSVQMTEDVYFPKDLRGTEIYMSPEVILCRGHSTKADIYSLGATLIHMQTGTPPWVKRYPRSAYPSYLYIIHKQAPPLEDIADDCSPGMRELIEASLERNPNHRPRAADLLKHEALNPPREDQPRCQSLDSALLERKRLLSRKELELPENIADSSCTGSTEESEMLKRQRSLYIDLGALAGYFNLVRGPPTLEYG
For assay [5], the target named is T2, Receptor-type tyrosine-protein kinase FLT3 (Homo sapiens, UniProt P36888).
T2 sequence (P36888 whole entry): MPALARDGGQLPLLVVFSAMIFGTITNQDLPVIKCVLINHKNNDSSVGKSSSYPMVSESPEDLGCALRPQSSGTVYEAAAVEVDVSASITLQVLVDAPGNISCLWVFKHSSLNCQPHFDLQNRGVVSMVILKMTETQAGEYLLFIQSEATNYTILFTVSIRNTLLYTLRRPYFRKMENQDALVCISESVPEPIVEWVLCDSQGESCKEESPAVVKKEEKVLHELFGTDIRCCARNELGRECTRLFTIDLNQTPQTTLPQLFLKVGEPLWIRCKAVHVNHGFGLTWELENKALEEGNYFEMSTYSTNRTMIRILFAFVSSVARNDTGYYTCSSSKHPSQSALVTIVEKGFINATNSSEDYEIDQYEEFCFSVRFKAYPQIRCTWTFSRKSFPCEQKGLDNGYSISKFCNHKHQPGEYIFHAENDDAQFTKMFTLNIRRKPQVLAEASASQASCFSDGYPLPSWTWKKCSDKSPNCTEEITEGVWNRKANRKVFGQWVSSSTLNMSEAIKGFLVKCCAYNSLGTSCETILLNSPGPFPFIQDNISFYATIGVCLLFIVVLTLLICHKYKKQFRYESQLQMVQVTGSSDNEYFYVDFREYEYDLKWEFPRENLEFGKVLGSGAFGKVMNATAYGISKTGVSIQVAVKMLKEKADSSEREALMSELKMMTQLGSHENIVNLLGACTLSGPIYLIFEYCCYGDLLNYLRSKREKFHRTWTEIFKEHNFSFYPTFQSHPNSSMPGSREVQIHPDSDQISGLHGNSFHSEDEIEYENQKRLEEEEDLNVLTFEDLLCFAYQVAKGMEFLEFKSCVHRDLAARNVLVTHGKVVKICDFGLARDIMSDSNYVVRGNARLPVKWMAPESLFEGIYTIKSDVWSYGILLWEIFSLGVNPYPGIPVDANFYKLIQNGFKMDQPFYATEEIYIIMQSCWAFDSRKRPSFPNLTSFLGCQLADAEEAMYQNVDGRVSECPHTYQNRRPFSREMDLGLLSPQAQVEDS
Briefly: Inhibition of FLT3 (unknown origin). In outline:
as §2

Chain of Cyclin-dependent kinase 4/cyclin D1 (P11802 whole entry): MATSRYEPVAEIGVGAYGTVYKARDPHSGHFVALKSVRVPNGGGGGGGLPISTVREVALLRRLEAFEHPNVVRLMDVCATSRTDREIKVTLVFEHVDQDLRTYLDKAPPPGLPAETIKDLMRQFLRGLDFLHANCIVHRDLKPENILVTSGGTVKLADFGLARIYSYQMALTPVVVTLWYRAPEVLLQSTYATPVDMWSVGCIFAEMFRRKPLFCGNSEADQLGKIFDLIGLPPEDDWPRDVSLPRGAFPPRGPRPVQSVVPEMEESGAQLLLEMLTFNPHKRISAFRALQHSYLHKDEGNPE
Chain of Cyclin-dependent kinase 4/cyclin D1 (P24385 whole entry, further chain): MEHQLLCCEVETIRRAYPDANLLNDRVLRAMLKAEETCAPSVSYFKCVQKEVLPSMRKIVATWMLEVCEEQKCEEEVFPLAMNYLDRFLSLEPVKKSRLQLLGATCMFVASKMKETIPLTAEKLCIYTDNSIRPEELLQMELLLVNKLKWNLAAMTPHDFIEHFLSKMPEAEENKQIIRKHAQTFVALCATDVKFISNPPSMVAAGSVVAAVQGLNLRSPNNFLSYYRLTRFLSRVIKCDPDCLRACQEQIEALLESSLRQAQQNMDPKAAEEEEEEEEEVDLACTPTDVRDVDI
Chain of Epidermal growth factor receptor (P00533 whole entry): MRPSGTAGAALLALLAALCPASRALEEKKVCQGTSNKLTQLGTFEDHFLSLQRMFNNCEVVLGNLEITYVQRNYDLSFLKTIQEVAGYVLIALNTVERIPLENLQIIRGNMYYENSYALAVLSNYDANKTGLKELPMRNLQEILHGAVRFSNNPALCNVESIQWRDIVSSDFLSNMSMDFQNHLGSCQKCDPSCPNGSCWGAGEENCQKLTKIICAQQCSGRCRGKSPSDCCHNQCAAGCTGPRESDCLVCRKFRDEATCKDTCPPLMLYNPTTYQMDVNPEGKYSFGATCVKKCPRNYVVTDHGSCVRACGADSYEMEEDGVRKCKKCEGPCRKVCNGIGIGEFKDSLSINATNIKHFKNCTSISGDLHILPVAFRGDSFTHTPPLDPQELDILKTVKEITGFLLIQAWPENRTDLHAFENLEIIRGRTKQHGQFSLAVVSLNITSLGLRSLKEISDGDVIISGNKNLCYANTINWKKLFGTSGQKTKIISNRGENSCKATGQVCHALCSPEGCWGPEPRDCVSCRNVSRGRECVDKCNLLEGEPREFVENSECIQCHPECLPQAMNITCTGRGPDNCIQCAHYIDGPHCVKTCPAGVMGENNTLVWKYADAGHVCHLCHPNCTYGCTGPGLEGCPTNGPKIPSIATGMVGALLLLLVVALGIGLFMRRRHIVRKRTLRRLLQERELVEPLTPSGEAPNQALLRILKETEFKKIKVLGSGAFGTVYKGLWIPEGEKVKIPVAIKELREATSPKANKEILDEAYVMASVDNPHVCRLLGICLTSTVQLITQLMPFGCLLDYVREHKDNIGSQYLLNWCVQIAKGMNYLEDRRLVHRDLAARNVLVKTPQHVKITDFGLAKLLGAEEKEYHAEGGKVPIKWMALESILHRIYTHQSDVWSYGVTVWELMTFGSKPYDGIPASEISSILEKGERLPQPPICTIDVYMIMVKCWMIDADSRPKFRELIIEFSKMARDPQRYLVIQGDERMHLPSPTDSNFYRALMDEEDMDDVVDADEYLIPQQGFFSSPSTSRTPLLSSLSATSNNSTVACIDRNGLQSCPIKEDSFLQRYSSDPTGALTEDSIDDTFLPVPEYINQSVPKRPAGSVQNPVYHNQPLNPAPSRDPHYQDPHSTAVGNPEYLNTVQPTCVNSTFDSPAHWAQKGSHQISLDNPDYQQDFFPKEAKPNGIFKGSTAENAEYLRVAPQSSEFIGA

For `O=C1NCCc2ccc(O)c(c2)Oc2c(Br)cc(cc2Br)CCNC(=O)/C(=N/O)Cc2cc(Br)c(O)c(c2)Oc2c(Br)cc(cc2Br)C/C1=N\O` [BASTADIN 16], the IC50 in the assay with L5178Y stood at 1900 nM; against Aurora kinase B, 1600 nM; in assay [1], 4500 nM; in assay [2] it was 2900 nM; on Aurora kinase A it was 1300 nM; in assay [3], 4000 nM.
As to `O=C1N/C=C/c2ccc(c(Br)c2)Oc2cc(ccc2O)CCNC(=O)/C(=N/O)Cc2cc(Br)c(c(Br)c2)Oc2cc(cc(Br)c2O)C/C1=N\O` [BASTADIN 11], the IC50 in the assay with L5178Y worked out at 3700 nM.
In the case of `O=C1NCCc2cc(Br)c(O)c(c2)Oc2c(Br)cc(cc2Br)CCNC(=O)/C(=N/O)Cc2cc(Br)c(O)c(c2)Oc2c(Br)cc(cc2Br)C/C1=N\O` [BASTADIN 6], the IC50 was determined as 1500 nM with L5178Y; 4800 nM in assay [4]; 2900 nM against Aurora kinase B; 7000 nM in assay [1]; 2000 nM in assay [2]; 1700 nM against Aurora kinase A. Also, the IC50 in assay [3] came to 3600 nM; in assay [5] it was 5300 nM.

The term IC50 denotes the point on the concentration scale where inhibition reaches its midpoint.
